Key:
[1] = tested on: p-tau species; assay: ^3H-UCB-J saturation binding in AD P1 fraction pre-blocked with tau PET ligands; design: species or system Human; details: 10 μM pre-blocking of frontal cortex AD P1 fraction
How it was run: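 AD frontal cortex pooled P1 fraction was pre-blocked with 10 μM unlabeled tau PET ligand on ice for 1 h. It was then spun at 2800 rpm for 10–15 min at 4°C to remove free ligand and resuspended in binding buffer. Saturation binding used 0–40 nM ³H-UCB-J, 2 h at room temperature, with filtration and scintillation counting. Data are means ± SEM of three to four experiments in duplicate.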

[2] = target: T1, SV2A (Homo sapiens, UniProt Q7L0J3); format: binding; details: 1 mM levetiracetam; 5 nM ^3H-UCB-J; CN frontal cortex P2 (Figure S2)
[3] = tested on: p-tau species; assay: ^3H-UCB-J vs MK6240 competition binding in P1 fractions; design: species or system Human; details: 100 μM; CN and AD P1 fraction; 5 nM ^3H-UCB-J
How it was run: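 Pooled frontal cortex P1 fractions (0.05 mg protein) from one control and one AD pool. These were incubated 2 h at room temperature with 5 nM ³H-UCB-J plus increasing unlabeled competitor (10⁻¹⁴ to 10⁻⁴) in Tris-HCl pH 7.4 binding buffer. Samples were filtered and counted by scintillation. Binding was expressed as % of total; IC₅₀ came from non-linear competitive-binding regression.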

[4] = target: T1, SV2A; details: frontal cortex (middle frontal gyrus) autoradiography; ref 24 Metaxas et al.; cited from earlier work
[5] = target: T1, SV2A; details: AD middle frontal cortex; ref 34 Mikkelsen et al.; cited from earlier work
[6] = target: tau (Homo sapiens, UniProt P10636); assay: ^3H-MK6240 vs UCB-J competition binding in P1 fractions; details: up to 10 μM UCB-J; CN and AD P1 fractions; 0.5 nM ^3H-MK6240
Chain of tau (P10636 623-758 limits assumed): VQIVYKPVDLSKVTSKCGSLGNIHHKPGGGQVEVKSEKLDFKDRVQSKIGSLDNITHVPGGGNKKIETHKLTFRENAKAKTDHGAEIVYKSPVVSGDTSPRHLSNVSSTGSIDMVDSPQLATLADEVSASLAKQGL

T1 sequence (Q7L0J3 whole entry): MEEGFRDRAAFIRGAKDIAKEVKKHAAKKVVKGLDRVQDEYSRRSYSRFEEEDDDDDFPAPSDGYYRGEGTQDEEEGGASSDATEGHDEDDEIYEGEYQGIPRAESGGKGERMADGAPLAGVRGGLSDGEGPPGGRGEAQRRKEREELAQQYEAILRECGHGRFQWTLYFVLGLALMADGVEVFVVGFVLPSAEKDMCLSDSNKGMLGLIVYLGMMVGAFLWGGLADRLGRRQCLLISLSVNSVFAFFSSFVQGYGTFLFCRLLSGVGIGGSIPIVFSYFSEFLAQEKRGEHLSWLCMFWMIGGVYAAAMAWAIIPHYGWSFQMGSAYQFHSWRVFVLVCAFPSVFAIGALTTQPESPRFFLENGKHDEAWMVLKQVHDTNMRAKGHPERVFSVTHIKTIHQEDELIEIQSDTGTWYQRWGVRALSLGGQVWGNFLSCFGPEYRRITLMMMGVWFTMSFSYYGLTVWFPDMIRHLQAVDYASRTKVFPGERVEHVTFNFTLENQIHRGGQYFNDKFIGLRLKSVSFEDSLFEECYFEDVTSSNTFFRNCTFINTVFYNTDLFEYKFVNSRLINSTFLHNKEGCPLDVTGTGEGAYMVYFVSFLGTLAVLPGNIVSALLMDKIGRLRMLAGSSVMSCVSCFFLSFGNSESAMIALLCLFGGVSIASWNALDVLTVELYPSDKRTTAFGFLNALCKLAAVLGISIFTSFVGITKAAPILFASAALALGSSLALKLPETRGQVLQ

Fc1ccc(-c2ccc3c(c2)[nH]c2ccncc23)cn1 [AV-1451]
reduction in ^3H-UCB-J binding compared to unblocked AD P1 fractions [1]: ≈ 22%

CC[C@@H](C(N)=O)N1CCCC1=O [Levetiracetam]
displacement of ^3H-UCB-J binding compared with 1 μM UCB-J [2]: same displacement

Nc1c(F)ccc2cnc(-n3ccc4ccncc43)cc12 [MK6240]
displacement of ^3H-UCB-J binding [3]: ≈ 38%
reduction in ^3H-UCB-J binding compared to unblocked AD P1 fractions [1]: ≈ 22%

Cc1cnccc1CN1C[C@@H](c2cc(F)c(F)c(F)c2)CC1=O [UCB-J]
difference in UCB-J binding between AD and CN cases [4]: no difference
reduction in UCB-J binding in AD compared to CN [5]: 19%
displacement of ^3H-MK6240 binding [6]: no displacement

— PMC11032538 (Alzheimer's & Dementia, 2024)
